In ChEMBL document CHEMBL4041548, “Ester Prodrugs of IHVR-19029 with Enhanced Oral Exposure and Prevention of Gastrointestinal Glucosidase Interaction” (ACS Med Chem Lett, 2017):
The source made the active and inactive calls. No cut-off for these calls is given here.

Experiments:
[1] = Inhibition of endoplasmic reticulum alpha-glucosidase in HEK293 cells infected with DENV assessed as reduction in viral infection; format: cell-based; settings: Homo sapiens
[2] = test system: Liver; experiment: Half life in pooled mouse liver microsomes at 200 uM by LC-MS/MS analysis; format: ADME, microsome; settings: microsomes, 200 µM
In short: (§1)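 Prodrugs or parent incubated in pooled human or mouse liver microsomes for up to 60 min, with or without cofactor. Percent remaining and percent conversion to the parent were measured.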

[3] = Metabolic stability in pooled mouse liver microsomes assessed as parent compound remaining at 200 uM measured after 60 mins in presence of NADPH and UDPGA by LC-MS/MS analysis; format: ADME, microsome; settings: read-out: Stability; in short: as §1
[4] = Metabolic stability in human intestinal S9 fraction assessed as parent compound level at 200 uM measured after 1 hr in presence or absence of NADPH by LC-MS/MS analysis; format: ADME, Intestine; settings: read-out: Stability
In short: (§2)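 Compounds incubated with intestinal S9 fraction for 1 h. Percent prodrug remaining and percent conversion to the parent were measured.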

[5] = Metabolic stability in mouse plasma assessed as parent compound remaining at 5 uM measured after 2 hrs by LC-MS/MS analysis; format: ADME, cell-free; settings: read-out: Stability
In short: (§3)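 Compounds incubated in human or mouse plasma for 2 h. Percent remaining and percent conversion to the parent were determined.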

[6] = Tmax in BALB/c mouse at 25 mg/kg, po administered as single dose by LC-MS/MS analysis; format: ADME, organism-based; settings: in vivo
In short: (§4)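 Male BALB/c mice dosed with the prodrugs or the parent orally (25 or 100 mg/kg) or intravenously (5 mg/kg). The parent compound was quantified in plasma and PK parameters were derived from it. The first sampling point was 5 min post-dose, and prodrugs were tracked up to 4 h.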

[7] = test system: Liver; experiment: Metabolic stability in pooled mouse liver microsomes assessed as parent compound remaining at 200 uM measured after 60 mins by LC-MS/MS analysis; format: ADME, microsome; settings: microsomes, 1 h, 200 µM; in short: as §1
[8] = test system: Liver; experiment: Half life in pooled human liver microsomes at 200 uM by LC-MS/MS analysis; format: ADME, microsome; settings: microsomes, 200 µM; in short: as §1
[9] = Half life in BALB/c mouse at 5 mg/kg, iv as bolus administration by LC-MS/MS analysis; format: ADME, organism-based; settings: in vivo; in short: as §4
[10] = Cmax in BALB/c mouse at 100 mg/kg, po administered as single dose by LC-MS/MS analysis; format: ADME, organism-based; set-up: dose 100 mg/kg, route oral; settings: in vivo; in short: as §4
[11] = test system: Liver; experiment: Metabolic stability in pooled human liver microsomes assessed as parent compound remaining at 200 uM measured after 60 mins by LC-MS/MS analysis; format: ADME, microsome; settings: microsomes, 1 h, 200 µM; in short: as §1
[12] = Inhibition of pig liver endoplasmic reticulum alpha glucosidase-2 using 4-methylumbelliferyl-alpha-D-glucoside as substrate measured after 60 mins by fluorescence analysis; set-up: species or system Sus scrofa
[13] = Stability in simulated gastric fluid assessed as parent compound remaining at 5 uM measured after 4 hrs by LC-MS/MS analysis
In short: (§5)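 Chemical stability assessed by incubation in simulated gastric fluid and simulated intestinal fluid; percent of compound remaining was measured.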

[14] = organism: Bos taurus; experiment: Inhibition of endoplasmic reticulum alpha-glucosidase in MDBK cells infected with Bovine Viral Diarrhea virus assessed as reduction in BVDV envelope glycoprotein E2 level at 3 to 100 uM by immunoblot analysis; format: cell-based
In short: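 MDBK cells infected with BVDV, then treated with various concentrations of the compounds. Cell lysates were run on SDS-PAGE and immunoblotted for the E2 envelope glycoprotein, looking for a mobility shift and lower intensity, with β-actin as internal control.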

[15] = Volume of distribution at steady state in BALB/c mouse at 5 mg/kg, iv as bolus administration by LC-MS/MS analysis; format: ADME, organism-based; settings: in vivo, read-out: Vdss; in short: as §4
[16] = Tmax in BALB/c mouse at 100 mg/kg, po administered as single dose by LC-MS/MS analysis; format: ADME, organism-based; settings: in vivo; in short: as §4
[17] = Clearance in BALB/c mouse at 5 mg/kg, iv as bolus administration by LC-MS/MS analysis; format: ADME, organism-based; settings: in vivo; in short: as §4
[18] = test system: Mus musculus; experiment: AUC(0 to infinity) in BALB/c mouse at 5 mg/kg, iv as bolus administration by LC-MS/MS analysis; format: ADME, organism-based; set-up: dose 5 mg/kg, time infinity, route intravenous; settings: in vivo
[19] = Cmax in BALB/c mouse at 5 mg/kg, iv as bolus administration by LC-MS/MS analysis; format: ADME, organism-based; set-up: dose 5 mg/kg, route intravenous; settings: in vivo; in short: as §4
[20] = Half life in BALB/c mouse at 25 mg/kg, po administered as single dose by LC-MS/MS analysis; format: ADME, organism-based; settings: in vivo; in short: as §4
[21] = Inhibition of endoplasmic reticulum alpha-glucosidase in human Huh7.5 cells infected with DENV assessed as reduction in viral growth by measuring DENV RNA level by qRT-PCR method; format: cell-based
In short: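 Huh7.5 cells infected with dengue virus and treated with a concentration series of the compounds (n = 4). DENV RNA was quantified by qRT-PCR and the EC50 was calculated.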

[22] = Metabolic stability in human plasma assessed as parent compound remaining at 5 uM measured after 2 hrs by LC-MS/MS analysis; format: ADME, cell-free; settings: read-out: Stability; in short: as §3
[23] = Half life in BALB/c mouse at 100 mg/kg, po administered as single dose by LC-MS/MS analysis; format: ADME, organism-based; settings: in vivo; in short: as §4
[24] = test system: Mus musculus; experiment: AUC(0 to infinity) in BALB/c mouse at 100 mg/kg, po administered as single dose by LC-MS/MS analysis; format: ADME, organism-based; set-up: dose 100 mg/kg, time infinity, route oral; settings: in vivo
[25] = Metabolic stability in mouse intestinal S9 fraction assessed as parent compound level at 200 uM measured after 1 hr in presence or absence of NADPH by LC-MS/MS analysis; format: ADME, Intestine; settings: read-out: Stability; in short: as §2
[26] = Stability in simulated intestinal fluid assessed as parent compound remaining at 5 uM measured after 4 hrs by LC-MS/MS analysis; in short: as §5
[27] = Metabolic stability in pooled human liver microsomes assessed as parent compound remaining at 200 uM measured after 60 mins in presence of NADPH and UDPGA by LC-MS/MS analysis; format: ADME, microsome; settings: read-out: Stability; in short: as §1
[28] = Cmax in BALB/c mouse at 25 mg/kg, po administered as single dose by LC-MS/MS analysis; format: ADME, organism-based; set-up: dose 25 mg/kg, route oral; settings: in vivo; in short: as §4
[29] = Inhibition of pig liver endoplasmic reticulum alpha glucosidase-1 using 4-methylumbelliferyl-alpha-D-glucoside as substrate measured after 90 mins by fluorescence analysis; set-up: species or system Sus scrofa
[30] = test system: Mus musculus; experiment: AUC(0 to infinity) in BALB/c mouse at 25 mg/kg, po administered as single dose by LC-MS/MS analysis; format: ADME, organism-based; set-up: dose 25 mg/kg, time infinity, route oral; settings: in vivo

OC[C@H]1NC[C@H](O)[C@@H](O)[C@@H]1O [DUVOGLUSTAT]
EC50 [1]: 364 µM

CCCCN1C[C@H](O)[C@@H](O)[C@H](O)[C@H]1CO [MIGLUSTAT]
EC50 [1]: 56.4 µM

CCC(O)(CC)CCCCCCN1C[C@H](O)[C@@H](O)[C@H](O)[C@H]1CO
EC50 [1]: 2.2 µM

CC(C)(C)NC(=O)N(CCCCCCN1C[C@H](O)[C@@H](O)[C@H](O)[C@H]1CO)C1CCCCC1
t1/2 [2]: 1.57 h | remaining at 1 h, 200 µM [3]: 63% | remaining at 1 h, 200 µM [4]: 76 to 95% | remaining at 2 h, 5 µM [5]: 93% | Tmax [6]: 0.25 h | Stability [7]: 96% | t1/2 [8]: 1.73 h | half-life [9]: 0.98 h | Cmax [10]: 915 ng/mL | Stability [11]: 99% | IC50 [12]: 27.8 µM | Stability [13]: 109% | inhibition [14]: Active | Vd [15]: 2.13 L/kg | Tmax [16]: 0.5 h | clearance [17]: 70 mL/min/kg | AUC [18]: 1191 ng·mL·h | Cmax [19]: 2840 ng/mL | half-life [20]: 5.19 h | EC50 [21]: 4.1 µM | remaining at 2 h, 5 µM [22]: 109% | half-life [23]: 5.46 h | AUC [24]: 996 ng·mL·h | remaining at 1 h, 200 µM [25]: 76 to 95% | Stability [26]: 114% | remaining at 1 h, 200 µM [27]: 68% | Cmax [28]: 184 ng/mL | IC50 [29]: 0.81 µM | AUC [30]: 150 ng·mL·h | EC50 [1]: 1.2 µM

OC[C@@H]1[C@@H](O)[C@H](O)[C@@H](O)CN1CCCCCCOc1cc(F)ccc1F
EC50 [1]: 0.5 µM

CCCCCCCCCN1C[C@H](O)[C@@H](O)[C@H](O)[C@H]1CO
EC50 [1]: 7.1 µM
